Calpain2 inh – blocks pig calpain II enzyme activity. purified calpain II, fluorogenic peptide substrate, 30 min. 220,000 compounds, 0.37% hits. inhibition, % at 16 µM;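 active = inhibition above about 50%, limit read from the data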
Mcl1-Noxa inh – Mcl-1/Noxa interaction inhibition. Q07820. TR-FRET Mcl-1/Noxa peptide binding, 2 h. inhibition, % at 21.7 µM. 220,000 compounds, 1.5% hits. AID 1022;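 active = compounds that cut the protein-peptide binding signal by more than 50% relative to plate controls in a single-dose test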;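 also: His-tagged Mcl-1 with rhodamine Noxa BH3 peptide and terbium anti-His antibody; 0% = Mcl-1 plus Noxa peptide wells and 100% = peptide-only wells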
Target sequence (Q07820 whole entry, looked up): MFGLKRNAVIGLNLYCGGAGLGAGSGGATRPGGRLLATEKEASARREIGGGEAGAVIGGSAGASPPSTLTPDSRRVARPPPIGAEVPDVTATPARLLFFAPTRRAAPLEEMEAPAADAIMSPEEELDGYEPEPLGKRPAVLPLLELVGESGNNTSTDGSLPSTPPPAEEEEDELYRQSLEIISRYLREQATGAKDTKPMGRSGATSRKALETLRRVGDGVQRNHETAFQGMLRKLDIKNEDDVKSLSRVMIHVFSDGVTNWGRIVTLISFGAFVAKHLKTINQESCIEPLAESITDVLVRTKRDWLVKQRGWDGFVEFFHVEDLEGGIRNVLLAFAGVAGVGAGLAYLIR
Calb biofilm kill – mixtures killing C. albicans biofilm. C. albicans biofilm persisters + clotrimazole, fluorescence viability; primary screen in compound mixtures of four per well. inhibition, % at 7.6 µM. 120,000 compounds, 0.02% hits. AID 1242;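 active = inhibition above 30.3% in the primary screen of four-compound pools, then above 30% when the compound was retested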;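 also: compounds exposed to preformed 24 h biofilms for 48 h; 0% = untreated biofilm control and 100% = clotrimazole plus chlorhexidine kill blank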
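Incubation: 24 h biofilm formation, then 48 h compound exposure, 37 °C | Material: C. albicans biofilms | Buffer or medium: RPMI/MOPS medium, pH 7.0 | Measured by: 2-h Alamar Blue fluorescence, 535/590 nm excitation/emission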
Mcl1-Bid inh – Mcl-1/Bid interaction inhibition. Q07820. TR-FRET Mcl-1/Bid-Dy647 peptide binding, 1536-well. inhibition, % at 21.7 µM. 220,000 compounds, 0.97% hits;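 active = compounds that cut the binding signal by more than half at the single screening dose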;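 also: His-tagged Mcl-1 with europium anti-His antibody binding Bid BH3 peptide; 0% = Mcl-1 plus peptide wells and 100% = peptide-only wells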
Arbovirus inh – blocks arbovirus infection; arbovirus infection cell-based antiviral screen; inhibition, % at 10 µM; 200,000 compounds, 0.37% hits; AID 1251; in the data active = inhibition above about 30%
Bim-Mcl-1 – human Bim-Mcl-1 interaction inhibition. Q07820. Bead-based flow cytometry, Bim peptide-Mcl-1 binding. inhibition, % at 10 µM. 190,000 compounds, 0.1% hits; in the data active = inhibition above about 40%;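 also: 0% = no compound tracer wells and 100% = peptide blocker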
Starred values were filed as active, the others as inactive; x = not tested or not shown. The list is not random: actives were taken first. Their share in the collection is about 2.8%.

SMILES	Calpain2 inh	Mcl1-Noxa inh	Calb biofilm kill	Mcl1-Bid inh	Arbovirus inh	Bim-Mcl-1
S=C(NCCCN1CCOCC1)Nc1cccc(-c2nnc3n2CCCCC3)c1	-25	2	17	-44	5	-3
CCNC(=O)COC(=O)c1cc(-c2ccc(OC)cc2)nc2ccccc12	-106	9	x	-6	-3	-6
CC(C)Cn1c(N)c(C(=O)COC(=O)c2ccc(F)cc2)c(=O)n(C)c1=O	53*	5	14	-7	5	1
COc1ccc(NS(=O)(=O)c2cccc(NC(=O)CCC(=O)c3ccc(Cl)cc3)c2)cc1	2	-8	20	96*	-5	-1
CC(=O)/C(N=Nc1ccc(C(=O)O)cc1)=C(\C)O	-9	6	4	-6	x	x
O=C(CSc1nnc(SCc2ccccc2)s1)N/N=C/C=C/c1ccco1	-87	106*	16	45	-11	-5
Cc1cc(C)n(CC(=O)c2cccc(N)c2)n1	3	11	-7	-27	-1	0
CCN(CC)S(=O)(=O)c1ccc(OC)c(NC(=O)C2CC(=O)N(c3ccc(C)cc3)C2)c1 (stereo not drawn)	-25	17	8	-22	-5	3
CCOc1ccccc1NC(=O)c1ccc([N+](=O)[O-])cc1	-9	1	0	-20	13	-2
COc1cccc(C(=O)NC2CC3CCCC(C2)N3CC(=O)Nc2ccccc2)c1 (stereo not drawn)	36	66*	x	54*	23	1
O=C(CC(=O)NN=C1CCCCCC1)NCc1cccnc1	11	1	15	-12	13	2
O=C1/C(=C\c2ccc(O)cc2)SC(=S)N1/N=C/c1ccc(O)cc1	-43	79*	15	24	x	x
COc1ccc(C(=O)N2CCN(Cc3cc(OC)c(O)c(OC)c3)CC2)cc1OC	-4	24	x	58*	7	0
CCOc1ccc(NC(=O)Cn2sc3nc(C)cc(C)c3c2=O)cc1	-16	51*	21	-117	x	x
O=C(Nc1nc(-c2ccccc2)cs1)c1cccc([N+](=O)[O-])c1	-18	17	x	4	-4	-3
Cc1oc(-c2ccccc2Cl)nc1CN1CCCCC1c1cccnc1 (stereo not drawn)	-54	4	24	-53	0	-5
Cc1ccc(-c2nc3s/c(=C\c4ccco4)c(=O)n3n2)cc1	-42	52*	x	22	4	-3
COc1ccc(CN2CCCC(C(=O)N3CCCC3)C2)cc1 (stereo not drawn)	-15	-16	x	50	5	-3
COc1cc(/C=C2\SC(=Nc3ccc(O)cc3)NC2=O)cc(OC)c1OC	-23	10	14	-3	x	x
O=C(Nc1ccccc1)c1ccccc1CCc1ccccc1	11	17	x	2	-2	-4
Cc1nnc(SCC(=O)c2cc(C)n(-c3ccc4c(c3)OCO4)c2C)s1	-29	-3	x	-33	3	-2
COc1ccc(CNC(C)C2COc3ccccc3O2)c(OC)c1 (stereo not drawn)	-6	4	x	47	12	-4
CC1(C)Cc2c(sc3[nH]c(=S)n(Cc4ccco4)c(=O)c23)CO1	22	30	x	-9	6	-5
COC(=O)c1cc(S(=O)(=O)NCc2ccc(S(N)(=O)=O)cc2)oc1C	0	1	19	-24	x	x
O=C(Nc1ccc2c(c1)OCCO2)c1cccc2nc3ccccc3nc12	-53	62*	x	21	-29	6
SMILES	Calpain2 inh	Mcl1-Noxa inh	Calb biofilm kill	Mcl1-Bid inh	Arbovirus inh	Bim-Mcl-1
CC1CCC(N(CCCN)Cc2ccco2)CC1C (stereo not drawn)	7	2	2	-45	-10	-1
O=C1CC(=O)N(Cc2ccco2)C(=O)N1	12	14	x	-47	34*	-1
Cc1ccc(Nc2c(-c3ccc(C)o3)nc3cnccn23)cc1	-23	51*	x	-8	-3	-2
Cc1ccc(NC(=O)c2cc(-c3ccc(C)o3)nc3ccccc23)cc1	-67	36	x	-17	-2	1
COc1ccc(N(C(=O)CS(=O)CC(=O)Nc2ccc(F)cc2)C(C(=O)NC2CCCCC2)c2cccs2)cc1 (stereo not drawn)	18	-81	8	61*	-11	-2
C=CCN1C(=O)/C(=C/c2ccsc2)SC1=S	11	17	15	1	-3	64*
Cc1ccccc1NC(=O)CSc1ccsc1[N+](=O)[O-]	-12	71*	12	-61	0	-5
Cc1nnc(NC(=O)c2ccc(S(=O)(=O)C(F)F)cc2)s1	-10	-4	18	-5	x	x
Cc1ccc(CN2C(=O)N/C(=C/c3ccc(-c4ccc(C(=O)O)cc4)o3)C2=O)cc1	27	66*	22	-58	x	x
Cc1c(NC(=O)CN2CCN(c3ccc(F)cc3)CC2)c(=O)n(-c2ccccc2)n1C	-15	6	18	-11	5	0
CC(=O)NCCNc1ccc([N+](=O)[O-])cn1	17	10	8	-1	3	-2
C=CCSC1=NNC(c2ccc(C(C)(C)C)cc2)=NN1	-14	-12	4	-11	x	x
Cn1c(=O)c2c3c(sc2n2c(SCC(N)=O)nnc12)CC(C(C)(C)C)CC3 (stereo not drawn)	66*	-3	x	-10	-26	1
C/C(=N\OCC(=O)Nc1ccc(F)c(F)c1F)c1cc2ccccc2o1	11	20	15	12	8	-5
O=C(CN1CCN(c2ccc(O)cc2)CC1)NC(=O)NCc1ccco1	-49	52*	18	-50	-11	-2
Cc1ccc2oc(C(F)(F)C(F)F)cc(=O)c2c1	-25	-13	17	88*	x	x
O=C(Nn1cnnc1)c1ccccc1CCc1ccccc1	-7	19	x	97*	2	-5
CN(C)CCCCOc1ccccc1-c1ccccc1	-13	25	x	73*	-9	-3
CCOC(=O)c1cc(CC)sc1/N=C/c1c(O)ccc2ccccc12	11	15	-10	-5	6	-5
Cn1c(=O)[nH]c(=O)c2[nH]c(N(Cc3ccccc3)Cc3ccccc3)nc21	65*	-17	x	-26	-12	0
O=C(Nc1ccc(S(=O)(=O)Nc2nccs2)cc1)/C(=C/c1ccccc1Cl)NC(=O)c1ccccc1	-45	94*	4	-68	-1	-12
COc1ccc(OC)c(N2C(=O)[C@@H]3C(c4ccccc4Cl)=NO[C@@H]3C2=O)c1	-28	59*	x	-40	13	2
Clc1cccc(N2CCN(Cc3nc(-c4ccccc4)no3)CC2)c1	13	11	x	-27	33*	0
O=C(Nc1nc(COc2ccccc2)cs1)C12CC3CC(CC(C3)C1)C2	58*	13	x	14	-15	-2
Cc1sc2nc3c4ccccc4c(NCc4ccco4)nn3c(=O)c2c1C	-289	67*	x	-1	-3	10
Clc1ccccc1-c1nnc(-c2ccc3c(c2)OCO3)o1	-310	4	15	-5	-7	-2
Cc1cc(C2=NNC(=NCCc3ccccc3)SC2)c(C)n1-c1c(C)n(C)n(-c2ccccc2)c1=O	-46	8	3	-141	x	x
Cc1cc(/C=C(/C#N)c2nc3ccccc3[nH]2)c(C)n1-c1cc(C(=O)O)cc(C(=O)O)c1	-60	52*	3	-73	-4	5
Cn1c(=O)[nH]c(=O)c2c1nc(N1CCOCC1)n2CC(=O)c1ccccc1	-6	8	-3	-28	3	0
